Results as given in ChEMBL document CHEMBL4364301 (Eur J Med Chem, 2019).

Assays:
Type in all cases: functional
LNCaP [1] = assay: Antiproliferative activity against human LNCAP cells assessed as T/C value at 3.2 uM incubated for 96 hrs by propidium iodide based 2D monolayer assay
Method in brief: (§1)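 Cells were kept in RPMI 1640 with 25 mM HEPES, 10% FCS and gentamicin at 37 °C under 5% CO2, and plated at 4,000-20,000 cells/well. After 24 h recovery, compound in medium or medium alone (control wells) was added at 10 half-log concentrations from 0.0032 to 100 µM, in triplicate, with at most 0.3% DMSO. After 96 h, wells were PBS-washed, stained with 7 µg/ml PI and 0.1% Triton X-100, and fluorescence read at 530/620 nm. IC50 came from a 4-parameter fit, geometric mean.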

MCF7 [2] = assay: Antiproliferative activity against human MCF7 cells assessed as T/C value at 1 x 10^-2 uM incubated for 96 hrs by propidium iodide based 2D monolayer assay
MCF7 [3] = assay: Antiproliferative activity against human MCF7 cells assessed as T/C value at 1 x 10^2 uM incubated for 96 hrs by propidium iodide based 2D monolayer assay
VCaP [4] = assay: Antiproliferative activity against human VCaP cells assessed as T/C value at 3.2 x 10^1 uM incubated for 96 hrs by propidium iodide based 2D monolayer assay
Method in brief: (§2)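 VCaP cells in RPMI 1640 with 10% FCS at 37 °C, 5% CO2, seeded 4,000–20,000 cells/well and left 24 h before dosing. Compounds from DMSO stocks were diluted in half-log steps in medium, 10 concentrations 0.0032–100 μM, triplicate wells, max 0.3% DMSO. After 96 h, cells were washed, stained with 7 μg/ml propidium iodide plus 0.1% Triton X-100 for 1–2 h at room temperature, and fluorescence read at ex 530/em 620 nm.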

DU-145 = assay: Antiproliferative activity against human DU145 cells assessed as T/C value at 1 x 10^2 uM incubated for 96 hrs by propidium iodide based 2D monolayer assay; method in brief: as §1
VCaP [5] = assay: Antiproliferative activity against human VCaP cells assessed as T/C value at 1 x 10^2 uM incubated for 96 hrs by propidium iodide based 2D monolayer assay; method in brief: as §1
LNCaP [6] = assay: Antiproliferative activity against human LNCAP cells assessed as T/C value at 1 x 10^-1 uM incubated for 96 hrs by propidium iodide based 2D monolayer assay; method in brief: as §1
MCF7 [7] = assay: Antiproliferative activity against human MCF7 cells assessed as T/C value at 3.2 x 10^-1 uM incubated for 96 hrs by propidium iodide based 2D monolayer assay
LNCaP [8] = assay: Antiproliferative activity against human LNCAP cells assessed as T/C value at 1 x 10^2 uM incubated for 96 hrs by propidium iodide based 2D monolayer assay; method in brief: as §1
MCF7 [9] = assay: Antiproliferative activity against human MCF7 cells assessed as T/C value at 3.2 uM incubated for 96 hrs by propidium iodide based 2D monolayer assay
LNCaP [10] = assay: Antiproliferative activity against human LNCAP cells assessed as reduction in cell growth incubated for 96 hrs by propidium iodide based 2D monolayer assay
Method in brief: as §1, with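 “After” for “Cells were kept in RPMI 1640 with 25 mM HEPES, 10% FCS and gentamicin at 37 °C under 5% CO2, and plated at 4,000-20,000 cells/well. After”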

CWR22R = assay: Antiproliferative activity against human 22Rv1 cells assessed as T/C value at 3.2 x 10^-3 uM incubated for 96 hrs by propidium iodide based 2D monolayer assay; method in brief: as §1
VCaP [11] = assay: Antiproliferative activity against human VCaP cells assessed as T/C value at 1 x 10^-1 uM incubated for 96 hrs by propidium iodide based 2D monolayer assay; method in brief: as §1
LNCaP [12] = assay: Antiproliferative activity against human LNCAP cells assessed as T/C value at 1 uM incubated for 96 hrs by propidium iodide based 2D monolayer assay; method in brief: as §1
VCaP [13] = assay: Antiproliferative activity against human VCaP cells assessed as T/C value at 3.2 x 10^-3 uM incubated for 96 hrs by propidium iodide based 2D monolayer assay; method in brief: as §2
LNCaP [14] = assay: Antiproliferative activity against human LNCAP cells assessed as T/C value at 1 x 10^-2 uM incubated for 96 hrs by propidium iodide based 2D monolayer assay; method in brief: as §1
LNCaP [15] = assay: Antiproliferative activity against human LNCAP cells assessed as T/C value at 3.2 x 10^-3 uM incubated for 96 hrs by propidium iodide based 2D monolayer assay; method in brief: as §1
MCF7 [16] = assay: Antiproliferative activity against human MCF7 cells assessed as T/C value at 1 uM incubated for 96 hrs by propidium iodide based 2D monolayer assay
MCF7 [17] = assay: Antiproliferative activity against human MCF7 cells assessed as T/C value at 3.2 x 10^-2 uM incubated for 96 hrs by propidium iodide based 2D monolayer assay
MCF7 [18] = assay: Antiproliferative activity against human MCF7 cells assessed as T/C value at 1 x 10^-1 uM incubated for 96 hrs by propidium iodide based 2D monolayer assay
MCF7 [19] = assay: Antiproliferative activity against human MCF7 cells assessed as T/C value at 3.2 x 10^1 uM incubated for 96 hrs by propidium iodide based 2D monolayer assay

Structure (SMILES): CC(O)(CSc1cc(C(F)(F)F)cc(C(F)(F)F)c1)C(=O)Nc1cccc(C(F)(F)C(F)(F)F)c1 (racemic)
- T/C (LNCaP [1]): 72%
- T/C (MCF7 [2]): 115%
- T/C (MCF7 [3]): 5%
- T/C (VCaP [4]): 20%
- T/C (DU-145): 2%
- T/C (VCaP [5]): 11%
- T/C (LNCaP [6]): 97%
- T/C (MCF7 [7]): 121%
- T/C (LNCaP [8]): 7%
- T/C (MCF7 [9]): 109%
- IC50 (LNCaP [10]): 3.9 µM
- IC70 (LNCaP [10]): 4.68 µM
- T/C (CWR22R): 104%
- T/C (VCaP [11]): 115%
- T/C (LNCaP [12]): 107%
- T/C (VCaP [13]): 104%
- T/C (LNCaP [14]): 93%
- T/C (LNCaP [15]): 90%
- T/C (MCF7 [16]): 119%
- T/C (MCF7 [17]): 118%
- T/C (MCF7 [18]): 111%
- T/C (MCF7 [19]): 10%
